In ChEMBL document CHEMBL3091445, “The 3,7-diazabicyclo[3.3.1]nonane scaffold for subtype selective nicotinic acetylcholine receptor ligands. Part 2: carboxamide derivatives with different spacer motifs” (Bioorg Med Chem, 2013):
Active and inactive are the calls of the source. No cut-off for these calls is given here.

Experiments:
[1] = target: T1, Neuronal acetylcholine receptor; alpha4/beta2 (Homo sapiens) (UniProt P17787+P43681); assay: Partial agonist activity at human alpha4beta2 nAChR expressed in Xenopus oocytes at 10 uM incubated for 8 secs followed by compound washout measured after 241 secs by two-electrode voltage clamp technique; type: cell-based
[2] = target: T2, Nicotinic acetylcholine receptor alpha1/beta1/epsilon/delta (Mus musculus) (UniProt P04756+P09690+P02716+P20782); assay: Agonist activity at mouse muscle alpha1beta1epsilondelta nAChR expressed in Xenopus oocytes at 10 uM incubated for 8 secs followed by compound washout measured after 241 secs by two-electrode voltage clamp technique; type: cell-based
[3] = target: T2, Nicotinic acetylcholine receptor alpha1/beta1/epsilon/delta (Mus musculus); assay: Agonist activity at mouse muscle alpha1beta1epsilondelta nAChR expressed in Xenopus oocytes at 1 uM incubated for 8 secs followed by compound washout measured after 241 secs by two-electrode voltage clamp technique; type: cell-based
[4] = target: T3, Neuronal acetylcholine receptor; alpha3/beta4 (Homo sapiens) (UniProt P30926+P32297); assay: Antagonist activity at human alpha3beta4 nAChR expressed in Xenopus oocytes at 1 uM incubated for 8 secs followed by compound washout measured after 241 secs by two-electrode voltage clamp technique; type: cell-based
[5] = target: T3, Neuronal acetylcholine receptor; alpha3/beta4 (Homo sapiens); assay: Agonist activity at human alpha3beta4 nAChR expressed in Xenopus oocytes at 1 uM incubated for 8 secs followed by compound washout measured after 241 secs by two-electrode voltage clamp technique; type: cell-based
[6] = target: T1, Neuronal acetylcholine receptor; alpha4/beta2 (Homo sapiens); assay: Partial agonist activity at human alpha4beta2 nAChR expressed in Xenopus oocytes at 1 uM incubated for 8 secs followed by compound washout measured after 241 secs by two-electrode voltage clamp technique; type: cell-based
[7] = target: Neuronal acetylcholine receptor subunit alpha-7 (Homo sapiens) (UniProt P36544); assay: Agonist activity at human alpha7 nAChR expressed in Xenopus oocytes at 1 uM incubated for 12 secs followed by compound washout measured after 181 secs by two-electrode voltage clamp technique; type: cell-based
Neuronal acetylcholine receptor subunit alpha-7 (Homo sapiens), sequence (P36544 whole entry): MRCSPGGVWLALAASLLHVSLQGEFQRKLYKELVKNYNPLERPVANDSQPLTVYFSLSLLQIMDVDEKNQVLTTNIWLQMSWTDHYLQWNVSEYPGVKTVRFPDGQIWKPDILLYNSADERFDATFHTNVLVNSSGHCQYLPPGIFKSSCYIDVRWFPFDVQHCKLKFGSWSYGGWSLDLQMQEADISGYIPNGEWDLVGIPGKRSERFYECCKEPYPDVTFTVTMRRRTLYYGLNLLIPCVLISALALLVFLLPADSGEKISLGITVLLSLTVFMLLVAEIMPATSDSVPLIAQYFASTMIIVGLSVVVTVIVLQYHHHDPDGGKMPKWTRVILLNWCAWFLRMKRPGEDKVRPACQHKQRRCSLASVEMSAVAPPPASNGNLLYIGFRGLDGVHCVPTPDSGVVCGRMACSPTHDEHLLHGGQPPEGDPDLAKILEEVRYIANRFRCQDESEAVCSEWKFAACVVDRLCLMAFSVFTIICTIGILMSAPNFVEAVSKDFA

[8] = target: Neuronal acetylcholine receptor subunit alpha-7 (Homo sapiens) (UniProt P36544); assay: Antagonist activity at human alpha7 nAChR expressed in Xenopus oocytes assessed as inhibition of acetylcholine-induced effect at 1 uM incubated for 12 secs followed by compound washout measured after 181 secs by two-electrode voltage clamp technique; type: cell-based
[9] = target: T2, Nicotinic acetylcholine receptor alpha1/beta1/epsilon/delta (Mus musculus); assay: Antagonist activity at mouse muscle alpha1beta1epsilondelta nAChR expressed in Xenopus oocytes assessed as inhibition of acetylcholine-induced effect at 1 uM incubated for 8 secs followed by compound washout measured after 241 secs by two-electrode voltage clamp technique; type: cell-based
[10] = target: T3, Neuronal acetylcholine receptor; alpha3/beta4 (Homo sapiens); assay: Agonist activity at human alpha3beta4 nAChR expressed in Xenopus oocytes at 10 uM incubated for 8 secs followed by compound washout measured after 241 secs by two-electrode voltage clamp technique; type: cell-based
[11] = Displacement of [3H]epibatidine from Torpedo californica electroplax (alpha1)2beta1gammadelta nAChR after 90 mins by liquid scintillation counting analysis; design: species or system Tetronarce californica
[12] = target: Neuronal acetylcholine receptor subunit alpha-7 (Rattus norvegicus, UniProt Q05941); assay: Displacement of [3H]methyllycaconitine from Sprague-Dawley rat brain alpha7 nAChR after 120 mins by liquid scintillation counting analysis; type: tissue-based
Neuronal acetylcholine receptor subunit alpha-7, sequence (Q05941 whole entry): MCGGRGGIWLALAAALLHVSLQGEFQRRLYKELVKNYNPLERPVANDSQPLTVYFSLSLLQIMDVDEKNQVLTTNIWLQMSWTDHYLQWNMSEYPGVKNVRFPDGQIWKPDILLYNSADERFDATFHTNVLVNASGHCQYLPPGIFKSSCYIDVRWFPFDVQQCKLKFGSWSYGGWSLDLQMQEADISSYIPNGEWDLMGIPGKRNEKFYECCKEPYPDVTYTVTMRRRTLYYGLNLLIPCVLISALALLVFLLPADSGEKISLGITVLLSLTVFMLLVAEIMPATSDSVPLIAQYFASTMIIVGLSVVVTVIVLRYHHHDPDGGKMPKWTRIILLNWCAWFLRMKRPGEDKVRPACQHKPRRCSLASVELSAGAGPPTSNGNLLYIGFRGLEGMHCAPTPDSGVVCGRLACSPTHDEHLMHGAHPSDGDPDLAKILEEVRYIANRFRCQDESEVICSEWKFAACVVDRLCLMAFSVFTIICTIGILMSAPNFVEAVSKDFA
How it was run: (§1)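 Radioligand competition binding gave Ki values, reported as mean ± SEM from 2–10 independent experiments.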

[13] = Displacement of [3H]epibatidine from calf adrenal alpha3beta4 nAChR after 90 mins by liquid scintillation counting analysis; design: species or system Bos taurus
[14] = target: Neuronal acetylcholine receptor; alpha4/beta2 (Rattus norvegicus, UniProt P09483+P12390); assay: Displacement of [3H]epibatidine from Sprague-Dawley rat brain alpha4beta2 nAChR after 90 mins by liquid scintillation counting analysis; how it was run: as §1
Neuronal acetylcholine receptor; alpha4/beta2, sequence (P09483 whole entry): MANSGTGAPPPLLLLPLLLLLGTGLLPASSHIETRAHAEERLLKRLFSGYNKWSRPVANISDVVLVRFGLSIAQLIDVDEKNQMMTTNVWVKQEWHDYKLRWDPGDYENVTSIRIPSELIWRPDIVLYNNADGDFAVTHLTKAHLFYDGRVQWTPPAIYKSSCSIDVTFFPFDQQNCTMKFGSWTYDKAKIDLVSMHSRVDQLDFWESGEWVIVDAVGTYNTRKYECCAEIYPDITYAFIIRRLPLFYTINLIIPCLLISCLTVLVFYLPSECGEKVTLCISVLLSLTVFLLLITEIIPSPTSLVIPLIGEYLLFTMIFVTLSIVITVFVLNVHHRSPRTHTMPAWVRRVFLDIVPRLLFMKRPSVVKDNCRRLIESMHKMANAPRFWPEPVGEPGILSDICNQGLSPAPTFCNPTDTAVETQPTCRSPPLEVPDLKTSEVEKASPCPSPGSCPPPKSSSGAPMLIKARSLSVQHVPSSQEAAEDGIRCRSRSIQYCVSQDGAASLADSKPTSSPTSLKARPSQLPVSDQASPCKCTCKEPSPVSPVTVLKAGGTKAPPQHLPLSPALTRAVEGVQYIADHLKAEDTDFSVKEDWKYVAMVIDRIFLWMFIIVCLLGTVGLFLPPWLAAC
Neuronal acetylcholine receptor; alpha4/beta2, sequence (P12390 whole entry): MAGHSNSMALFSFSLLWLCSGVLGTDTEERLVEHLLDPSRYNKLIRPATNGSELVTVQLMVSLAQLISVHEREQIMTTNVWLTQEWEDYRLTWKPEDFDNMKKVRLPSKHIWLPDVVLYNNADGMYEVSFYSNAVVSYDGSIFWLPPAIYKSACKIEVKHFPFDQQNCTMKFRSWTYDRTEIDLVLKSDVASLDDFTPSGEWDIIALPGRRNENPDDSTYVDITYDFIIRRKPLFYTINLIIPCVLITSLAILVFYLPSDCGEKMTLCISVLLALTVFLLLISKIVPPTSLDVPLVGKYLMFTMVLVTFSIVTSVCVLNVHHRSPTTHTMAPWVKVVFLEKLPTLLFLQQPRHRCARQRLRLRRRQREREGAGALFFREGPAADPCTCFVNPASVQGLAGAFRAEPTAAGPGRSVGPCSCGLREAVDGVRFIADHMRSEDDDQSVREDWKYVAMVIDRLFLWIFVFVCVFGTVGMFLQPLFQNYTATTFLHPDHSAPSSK

[15] = target: T1, Neuronal acetylcholine receptor; alpha4/beta2 (Homo sapiens); assay: Antagonist activity at human alpha4beta2 nAChR expressed in Xenopus oocytes assessed as inhibition of acetylcholine-induced effect at 1 uM incubated for 8 secs followed by compound washout measured after 241 secs by two-electrode voltage clamp technique; type: cell-based

Ki [11]	Ki [13]	antagonist activity (active/inactive) [15]	SMILES	Activity [1]	Activity [2]	Activity [3]	Activity [4]	Activity [5]	Activity [6]	Activity [7]	inhibition [8]	inhibition [9]	Activity [10]	Ki [12]	Ki [14]
			O=C(/C=C/c1cccc(Cl)c1)N1C[C@@H]2CNC[C@@H](C2)C1	Active	inactive		inactive				inactive	inactive	inactive	> 10 µM	0.0237 µM
> 5 µM	> 1 µM	Active	COc1ccc(C#CC(=O)N2C[C@@H]3CNC[C@@H](C3)C2)cc1OC	Active	inactive		inactive				inactive	Active	inactive	> 1 µM	0.0021 µM
			COc1ccc(/C=C/C(=O)N2C[C@@H]3CNC[C@@H](C3)C2)cc1	Active	inactive	inactive	inactive	inactive	Active	inactive	inactive	inactive	inactive		0.0396 µM
			O=C(/C=C/c1ccsc1)N1C[C@@H]2CNC[C@@H](C2)C1	Active	inactive		inactive				inactive	inactive	inactive	> 10 µM	0.0571 µM
> 5 µM	> 1 µM		O=C(Cc1ccc2c(c1)OCO2)N1C[C@@H]2CNC[C@@H](C2)C1	Active	inactive	inactive	inactive	inactive	Active	inactive	inactive	inactive	inactive	> 1 µM	0.0132 µM
> 5 µM	> 1 µM		O=C(Cc1ccc2ccccc2c1)N1C[C@@H]2CNC[C@@H](C2)C1	Active	inactive		inactive				inactive	inactive	inactive	> 1 µM	0.0102 µM
> 10 µM	> 5 µM		O=C(/C=C/c1ccccc1)N1C[C@@H]2CNC[C@@H](C2)C1	Active	inactive	inactive	inactive	inactive	Active	inactive	inactive	inactive	inactive	> 5 µM	0.0551 µM
> 5 µM	> 1 µM	Active	O=C(C#Cc1ccc2c(c1)OCO2)N1C[C@@H]2CNC[C@@H](C2)C1	Active	inactive		inactive				inactive	inactive	inactive	> 1 µM	0.0031 µM
> 10 µM	> 5 µM		O=C(/C=C/c1ccc(F)cc1)N1C[C@@H]2CNC[C@@H](C2)C1	Active	inactive		inactive				inactive	inactive		> 5 µM	0.0207 µM
			O=C(Cc1ccccc1)N1C[C@@H]2CNC[C@@H](C2)C1	Active	inactive	inactive	inactive	inactive	Active	inactive	inactive	inactive	inactive	> 10 µM	0.0576 µM
> 5 µM	> 1 µM		O=C(/C=C/c1ccc2c(c1)OCO2)N1C[C@@H]2CNC[C@@H](C2)C1	Active	inactive	inactive	inactive	inactive	Active	inactive	inactive	inactive	inactive	> 1 µM	0.0369 µM
	0.396 µM		O=C(CCc1ccccc1)N1C[C@@H]2CNC[C@@H](C2)C1	Active	inactive	inactive	inactive	inactive	Active	inactive	inactive	inactive	inactive	> 10 µM	0.0525 µM

SMILES	Ki [11]	Ki [13]	antagonist activity (active/inactive) [15]	Activity [1]	Activity [2]	Activity [3]	Activity [4]	Activity [5]	Activity [6]	Activity [7]	inhibition [8]	inhibition [9]	Activity [10]	Ki [12]	Ki [14]
O=C(Cc1ccncc1)N1C[C@@H]2CNC[C@@H](C2)C1	> 5 µM	> 1 µM		Active	inactive	inactive	inactive	inactive	Active	inactive	inactive	inactive	inactive	> 1 µM	0.0144 µM
O=C(/C=C/c1ccncc1)N1C[C@@H]2CNC[C@@H](C2)C1	> 5 µM	> 1 µM		Active	inactive	inactive	inactive	inactive	Active	inactive	inactive	inactive	inactive	> 10 µM	0.00103 µM
Cc1cc(CC(=O)N2C[C@@H]3CNC[C@@H](C3)C2)on1		> 1 µM				inactive	inactive	inactive	Active	inactive	inactive	inactive		> 1 µM	0.0469 µM
O=C(CCc1cccnc1)N1C[C@@H]2CNC[C@@H](C2)C1	> 5 µM	> 5 µM		Active	inactive		inactive				inactive	inactive	inactive	> 5 µM	0.039 µM
O=C(/C=C/c1cccnc1)N1C[C@@H]2CNC[C@@H](C2)C1	> 5 µM	> 1 µM		Active	inactive	inactive	inactive	inactive	Active	inactive	inactive	inactive	inactive	> 1 µM	0.0326 µM
O=C(Cc1cccnc1)N1C[C@@H]2CNC[C@@H](C2)C1	> 5 µM	> 1 µM		Active	inactive	inactive	inactive	inactive	Active	inactive	inactive	inactive	inactive	> 1 µM	0.0112 µM
O=C(C#Cc1ccccc1)N1C[C@@H]2CNC[C@@H](C2)C1	> 1 µM	> 1 µM		Active	inactive		inactive				inactive	inactive	inactive	> 5 µM	0.0109 µM
